Data as given in ChEMBL document CHEMBL1134562, “Fluorosulfonyl- and bis-(beta-chloroethyl)amino-phenylamino functionalized pyrazolo[4,3-e]1,2,4-triazolo[1,5-c]pyrimidine derivatives: irreversible antagonists at the human A3 adenosine receptor and molecular modeling studies” (J Med Chem, 2001).

Key:
[1] = target: T1, Adenosine receptor A3 (Homo sapiens) (UniProt P0DMS8); assay: Irreversible inhibition of […]-AB-MECA binding to human adenosine A3 receptor at 100 nM
T1 sequence (whole entry): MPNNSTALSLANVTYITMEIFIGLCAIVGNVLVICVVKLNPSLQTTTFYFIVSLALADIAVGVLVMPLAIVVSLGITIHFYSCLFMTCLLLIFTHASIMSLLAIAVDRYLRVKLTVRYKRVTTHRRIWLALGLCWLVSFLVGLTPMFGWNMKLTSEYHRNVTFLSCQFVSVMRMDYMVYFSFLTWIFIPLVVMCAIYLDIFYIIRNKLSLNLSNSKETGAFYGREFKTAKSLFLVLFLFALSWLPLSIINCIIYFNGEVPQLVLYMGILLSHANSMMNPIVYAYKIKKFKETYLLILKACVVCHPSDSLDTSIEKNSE
Outline: (§1)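 Membranes from CHO cells stably expressing human A3 receptor, preincubated 1 h at room temperature with compound (DMSO ≤1%), then washed 9 times by centrifugation/resuspension in 50 mM Tris, 10 mM Mg2+, 1 mM EDTA pH 7.4 with 0.02% CHAPS; adenosine deaminase 3 units/mL throughout.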

[2] = target: T1, Adenosine receptor A3 (Homo sapiens); assay: Irreversible inhibition of […]-AB-MECA binding to human adenosine A3 receptor at 1 nM; outline: as §1
[3] = target: T1, Adenosine receptor A3 (Homo sapiens); assay: Irreversible inhibition of […]-AB-MECA binding to human adenosine A3 receptor at 10 nM; outline: as §1

SMILES | inhibition [1] | inhibition [2] | inhibition [3]
CCCCn1cc2c(nc(NC(=O)Nc3ccc(S(=O)(=O)F)cc3)n3nc(-c4ccco4)nc23)n1 | 73% | 31% | 40%
Cn1cc2c(nc(NC(=O)Nc3ccc(N(CCCl)CCCl)cc3)n3nc(-c4ccco4)nc23)n1 | 22% | 0% | 11%
CCCn1cc2c(nc(NC(=O)Nc3ccc(N(CCCl)CCCl)cc3)n3nc(-c4ccco4)nc23)n1 | 16% | 7.8% | 11%
CCCn1cc2c(nc(NC(=O)Nc3ccc(S(=O)(=O)F)cc3)n3nc(-c4ccco4)nc23)n1 | 79% | 47% | 70%
CCn1cc2c(nc(NC(=O)Nc3ccc(S(=O)(=O)F)cc3)n3nc(-c4ccco4)nc23)n1 | 65% | 4.1% | 30%
CCn1cc2c(nc(NC(=O)Nc3ccc(N(CCCl)CCCl)cc3)n3nc(-c4ccco4)nc23)n1 | 18% | 0% | 0%
CCCCn1cc2c(nc(NC(=O)Nc3ccc(N(CCCl)CCCl)cc3)n3nc(-c4ccco4)nc23)n1 | 9% | 0% | 7%
